Source: PubChem BioAssay (The Scripps Research Institute Molecular Screening Center)
S1P3 agonist: activates the human S1P3 receptor; 60,000 compounds, 0.1% hits; Q99500; S1P3 NFAT-BLA reporter cells, agonism, FRET ratio; relative to 1 µM S1P, basal subtracted; AID 373; activation, % at 4.5 µM;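 active = activation above the screen-wide mean plus 3 SD, cut at about 4.5% in these data, passing the limit was not always enough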
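Assay system: stable CHO line with human S1P3, Gα16, NFAT-BLA reporter; Detection: FRET β-lactamase substrate fluorescence, excitation 405 nm, 460/535 nm emission ratio, background-subtracted; Read-out: percent activation versus median 1 µM S1P response, basal-subtracted, per plate; Incubation: cells plated overnight, compound 4 h 37 °C, substrate 2 h RT.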
HTR1A agonist: 5-HT1a (human) receptor agonism | P08908 | CHO 5-HT1a Ga15 NFAT-bla reporter, FRET ratio; 0% basal, 100% maximal reference agonist | AID 567 | activation, % at 10 µM | 65,000 compounds, 0.56% hits;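 active = activation above the screen-wide mean activation plus 3 SD, cut at about 19% in these data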;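 note: 0% = DMSO wells and 100% = 5-CT at EC100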
Target sequence (P08908 whole entry, looked up): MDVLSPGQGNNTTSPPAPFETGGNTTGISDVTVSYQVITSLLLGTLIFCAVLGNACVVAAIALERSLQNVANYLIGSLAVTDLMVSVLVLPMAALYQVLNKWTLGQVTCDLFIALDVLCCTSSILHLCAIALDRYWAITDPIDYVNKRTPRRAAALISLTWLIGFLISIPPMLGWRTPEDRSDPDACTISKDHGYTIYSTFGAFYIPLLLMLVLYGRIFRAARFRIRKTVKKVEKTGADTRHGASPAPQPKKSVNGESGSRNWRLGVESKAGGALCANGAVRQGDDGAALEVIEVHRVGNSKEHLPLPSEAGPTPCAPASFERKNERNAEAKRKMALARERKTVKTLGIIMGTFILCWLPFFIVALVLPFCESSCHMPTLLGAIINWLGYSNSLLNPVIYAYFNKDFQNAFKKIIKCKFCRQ
5HT1E antag: antagonists of human 5-HT1E serotonin receptor; P28566; CHO 5-HT1E Ga15 NFAT-bla reporter, FRET, antagonist; inhibition, % at 6 µM; 65,000 compounds, 0.99% hits; AID 571;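 active = inhibition above a set limit, the mean inhibition across every tested compound plus 3 SD, cut at about 29% in these data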;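 note: signal is the 460 over 535 nm emission ratio of beta-lactamase substrate; 0% = agonist plus DMSO wells and 100% = wells without agonist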
HTR1E agonist: activates the human 5-HT1E serotonin receptor | P28566 | CHO 5-HT1E Ga15 NFAT-bla reporter, FRET; 0% DMSO wells, 100% control agonist wells | activation, % at 6 µM | 65,000 compounds, 0.69% hits | AID 574;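 active = activation above a set limit, the screen-wide mean activation plus 3 SD, cut at about 8.5% in these data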;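 note: 100% = positive control agonist at 1 µM giving full maximal response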
S1P1 ag-PAM: activates or potentiates agonism at human S1P1 receptor; 56,000 compounds, 0.57% hits; AID 449; S1P1 CRE-bla cells, forskolin, beta-lactamase FRET, potentiator mode; S1P1 agonist co-added at EC20, 2 nM; 100% = saturating reference agonist, 0% = basal; P21453; activation, % at 9.5 µM;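 active = activation above a cutoff set at the mean activation of all tested compounds plus 3 SD, cut at about 54% in these data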;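 note: forskolin at 4 µM as EC80 and the EC20 agonist is SEW2871; 100% = SEW2871 at its EC100 plus forskolin at EC80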
5-HT1A blocker: antagonists of human 5-HT1a serotonin receptor; CHO 5-HT1a Ga15 NFAT-bla reporter, antagonist mode; 62,000 compounds, 0.68% hits; P08908; AID 612; inhibition, % at 10 µM;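 active = inhibition above the mean of all tested compounds plus 3 SD, cut at about 43% in these data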;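 note: receptor stimulated by 5-CT agonist at 100 nM near EC80; beta-lactamase reporter measured by ratiometric fluorescence of a cleavable substrate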
The depositor's hits bear a star; x = no result given. Sampled rows, rich in hits. Any-hit rate of the full collection: about 2.9%.

SMILES | S1P3 agonist | HTR1A agonist | 5HT1E antag | HTR1E agonist | S1P1 ag-PAM | 5-HT1A blocker
Cc1cccc2cc(C#N)c(SCC(=O)N3CC(=O)Nc4ccccc43)nc12 | -0.4 | -2.3 | 45.0* | -0.1 | -5.3 | 40.1
COc1ccc(C2=NOC(C(=O)NCc3ccccc3)C2)cc1 (stereo unspecified) | -0.2 | -2.8 | 38.6* | 0.1 | 15.1 | 30.1
CCOC(=O)CN(C(=O)Cn1nnc(-c2ccc(C)cc2)n1)C(CC)C(=O)NC1CCCC1 (stereo unspecified) | -0.5 | -4.0 | -11.9 | 0.2 | -0.7 | -2.6
CN1Cc2cc(C(=O)c3cc(Cl)cc(CSc4ncccn4)c3O)cnc2NC1=O | -0.9 | -2.9 | 79.8* | -1.0 | -61.5 | 60.3*
CC1CCN(Cc2ccc(NC(=O)CC3Oc4ccccc4NC3=O)cc2)CC1 (stereo unspecified) | -0.4 | 1.3 | 1.5 | 0.3 | -0.8 | -2.1
CCOc1ccc(NC(=O)N2CCN(c3nc4ccccc4s3)CC2)cc1 | -1.3 | -0.6 | 13.5 | 17.0* | 19.2 | -4.0
COc1ccc(N2CCN(C(=O)CSc3ncccc3-c3nc4ccccc4[nH]3)CC2)cc1 | -0.5 | -1.6 | -8.2 | 0.2 | -27.6 | -9.9
CCn1nnnc1SCC(=O)Nc1ccc(OCc2ccccc2)cc1 | 0.2 | 0.5 | 2.7 | 0.2 | 7.5 | -6.2
O=C(Nc1nc(-c2ccc(Cl)s2)cs1)c1ccncc1 | -1.1 | -5.2 | 4.3 | 0.5 | 125.6* | 21.0
CCCCn1c(CN2CCN(c3cccc(Cl)c3)CC2)nc2c1c(=O)n(C)c(=O)n2C | 0.7 | 2.3 | -7.8 | 1.8 | -2.7 | -12.0
O=C(CSc1ncccc1-c1nc2ccccc2[nH]1)N1CCN(c2ccccc2F)CC1 | -0.1 | 3.3 | 6.3 | 8.7* | 4.8 | 18.5
CCOc1ccccc1N1CCN(Cc2cccc(OC)c2OC)CC1 | -2.1 | -4.0 | 12.7 | 0.9 | -9.2 | 58.5*
CCOC(=O)Nc1ccc2c(c1)N(C(=O)CCN(C)C)c1ccccc1S2 | 1.1 | -1.2 | 19.1 | 0.9 | 81.7 | 45.6*
CCOC(=O)N1CCC(NC(=O)CCc2c(C)nc3ncnn3c2C)CC1 | 0.0 | -5.0 | -13.4 | 0.2 | -26.3 | -9.4
O=C(O)CCC(=O)N1CCN(c2nc3ccccc3s2)CC1 | -1.0 | -1.8 | 4.4 | 15.3* | -7.2 | 12.2
CC(C)CCn1c(CN2CCN(C(=O)c3ccco3)CC2)nc2c1c(=O)n(C)c(=O)n2C | -0.4 | 57.4* | 1.5 | 0.6 | 1.5 | 1.0
CCCCCCc1cc2cc(-c3nnc(-c4ccccc4O)o3)c(=O)oc2cc1O | -0.4 | 48.6* | -19.5 | 4.9 | -13.3 | x
COc1ccc(-n2c(C)c(C(C)=O)c3cc(O)ccc32)cc1 | -4.1 | -3.0 | 24.9 | -0.1 | 76.2* | x
Cc1nn(C(C)C(=O)N2CCN(c3ccccn3)CC2)c(=O)c2cc3occc3n12 (stereo unspecified) | 0.3 | -1.2 | -6.7 | 0.5 | 19.5 | -10.0
O=C(Cn1ccc2ccccc2c1=O)NCCC(=O)NC1CCN(Cc2ccccc2)CC1 | 0.6 | -0.2 | 0.3 | 11.1* | 4.4 | -10.4
CCCc1nn(C)c2c1C(c1ccncc1)C(C#N)=C(N)O2 (stereo unspecified) | 0.0 | -3.8 | 7.5 | -0.5 | -0.9 | 10.2
CCOC(=O)c1ccc(NS(=O)(=O)c2cccc3nsnc23)cc1 | -1.2 | -1.4 | -4.5 | 0.0 | 12.7 | 4.4
O=C(Nc1nc(-c2cc(Cl)sc2Cl)cs1)c1cccs1 | -0.2 | 279.4* | -1.2 | 1.1 | 34.8 | 49.1*
CCOc1ccc(Nc2nc(Cc3nnc(SCC(=O)NCc4ccco4)n3CC)cs2)cc1 | -0.2 | 18.4 | -0.9 | 1.0 | -79.5 | -19.5
O=C(CSc1nnc(-c2ccccc2O)o1)Oc1ccc(OCc2ccccc2)cc1 | -1.4 | -1.9 | 0.4 | -0.3 | 14.9 | 7.9
SMILES | S1P3 agonist | HTR1A agonist | 5HT1E antag | HTR1E agonist | S1P1 ag-PAM | 5-HT1A blocker
C/C=C(\C)CN1CCN(c2ccccc2F)CC1 | -0.3 | 2.2 | -6.2 | 7.7 | x | -0.3
COC(=O)C(c1cc(OC)c(O)c(OC)c1)(N1CCNC(C)C1)C(F)(F)F (stereo unspecified) | -0.6 | -3.6 | 7.0 | 0.0 | -1.0 | 0.0
CCOC(=O)c1ccccc1NC(=O)c1ccc(NS(C)(=O)=O)cc1 | 0.0 | 1.2 | 33.9* | -0.8 | x | 8.9
COc1cccc2sc(Nc3nnc(-c4cccs4)o3)nc12 | -0.8 | -7.5 | 6.8 | 0.2 | -47.0 | 45.7*
C=CCNc1nc(-c2c(C)nc3sccn23)cs1 | 10.8 | 1.0 | -11.2 | 0.6 | x | -16.6
CN(C)Cc1cc(CCNC(=O)c2ccc(Cl)cc2)ccc1O | -0.2 | -2.9 | 6.6 | 13.6* | 9.8 | 27.1
COc1ccc(N(CC(=O)NCc2cccs2)S(=O)(=O)c2c(C)nn(C)c2C)cc1 | -0.9 | -1.9 | 33.7* | 0.6 | -3.4 | -14.7
Cc1cc(=O)oc(C)c1C(=O)N[C@@H]1CCCCNC1=O | -4.6 | 0.6 | 6.0 | 0.3 | 1.6 | x
COc1ccccc1N1CCN(C/C(O)=C(\C#N)c2nc(-c3ccccc3)cs2)CC1 | -0.3 | 1.3 | 3.3 | 10.1* | 23.6 | 10.2
Clc1ccccc1CNc1ncnc2nc[nH]c12 | -0.9 | 47.2* | -10.4 | 0.9 | 9.2 | 3.1
O=C(NCc1ccncc1)Nc1ccc(F)cc1 | 0.1 | 3.1 | -1.1 | 0.7 | x | -10.1
O=C(COc1cccc(-n2cnnn2)c1)N1CCOCC1 | -0.2 | 0.0 | -7.0 | 0.1 | -0.6 | -6.5
COc1cccc2sc(Nc3nc(-c4ccccn4)cs3)nc12 | -2.3 | -2.0 | 69.3* | 2.8 | 72.0* | 66.2*
Cc1cc(C)n(Cc2cc(C)c(Cn3nc(C)cc3C)cc2C)n1 | -1.2 | -1.4 | 6.0 | -0.7 | -6.7 | x
CCCCn1c(NC(=O)c2ccccc2Cl)c(C#N)c2nc3ccccc3nc21 | 1.4 | 26.6* | 6.8 | 8.5 | -37.1 | -12.6
COc1ccc(NC(=O)CC2C(=O)N(c3cccc(OC)c3)C(=O)N2C2CCCCC2)cc1 (stereo unspecified) | x | 0.1 | 0.7 | -0.2 | x | -1.8
COc1ccc(-c2cc(C(F)(F)F)nc(N3CCN(C)CC3)n2)cc1 | x | 4.6 | -1.8 | 18.0* | x | -1.0
COc1ccc(OC)c(NC(=O)C2C3CCC(C3=C(C)C)C2C(=O)O)c1 (stereo unspecified) | -1.5 | 0.1 | 19.3 | -2.5 | -6.6 | 19.7
Cc1cc(C)c2c(n1)nn1c(N3CCN(c4ccccc4C)CC3)cc(C)nc21 | -1.1 | -2.8 | -12.6 | 0.9 | -16.9 | 3.3
COc1ccc(NC(=O)CSc2nc3c(c(=O)n2-c2ccc(C)cc2)SCC3)c(OC)c1 | x | 1.3 | -2.3 | -0.6 | x | 17.0
Cc1ccc2cc3cc(C(=O)NCCC(C)C)oc3nc2c1 | -1.4 | -0.8 | 3.0 | 0.5 | 21.1 | 8.9
COc1ccc(OC)c(CCNC(=O)CS(=O)(=O)Cc2nc(-c3ccccc3C)oc2C)c1 | 0.1 | -3.7 | 2.5 | -0.9 | 16.8 | 12.0
